These results are taken from ChEMBL document CHEMBL1124865, “Synthesis and biological evaluation of a series of parenteral 3'-quaternary ammonium cephalosporins” (J Med Chem, 1990).

What is called half-life is the time needed for the level to fall by half in the phase considered. Broadly, the ED50 is the midpoint of the dose-response relation.

The nature of data set [1]: Terminal half life in dogs at the dose of 60 mg/kg. The data set is classed as ADME, organism-based, Canis lupus familiaris. More on the design: dose 60 mg/kg. The note with it: dog, in vivo. An outline of the steps:
(§1)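 Overnight-fasted female mongrel dogs with a Foley bladder catheter; bolus into the cephalic vein. Plasma and urine collected before dosing and over 24 h after. Antibacterial activity measured by microbiological assay.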

Data set [2] deals with Canis familiaris. Briefly: Percent of dose in dogs urine at the dose of 60 mg/kg. Type of data set: functional, Canis lupus familiaris. An outline of the steps: as §1
The test system of data set [3] is Enterobacter cloacae. Put plainly: (§2) Antibacterial activity against Enterobacter cloacae 265A. The data set is classed as functional. The following applies: Enterobacter cloacae; read-out: MIC.
In data set [4] the test system is Escherichia coli. Briefly: Antibacterial activity against Escherichia coli EC14. The following applies: Escherichia coli; read-out: MIC. Type of data set: functional.
Data set [5] deals with Enterobacter cloacae. Briefly: Antibacterial activity against Enterobacter cloacae EB5. Type of data set: functional. The note with it: Enterobacter cloacae; read-out: MIC.
Data set [6] deals with Escherichia coli. Put plainly: Antibacterial activity against Escherichia coli TEM. The data set is classed as functional. The following applies: Escherichia coli; read-out: MIC.
For data set [7], the species on record is Cavia porcellus. Put plainly: In vitro relative anticholinergic potential in isolated guinea pig trachea. Type of data set: functional. Summed up:
(§3)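 Guinea pig trachea in Krebs' solution at 37.5 °C, 95% O2/5% CO2, pH 7.4, 2 g resting tension. Cumulative carbachol log dose-response curve (3-fold steps) run before and 30 min after adding antagonist at 1 mM. […] Tukey test on log2 dose ratios.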

Data set [8] deals with Klebsiella pneumoniae. Put plainly: microbe, parasite or virus in culture. The data set is classed as functional. The note with it: Klebsiella pneumoniae; read-out: MIC.
Data set [9] deals with Klebsiella pneumoniae. Put plainly: Antibacterial activity against Klebsiella pneumoniae X26. The data set is classed as functional. The note with it: Klebsiella pneumoniae; read-out: MIC.
For data set [10], the system named is Pseudomonas aeruginosa. Briefly: Antibacterial activity against Pseudomonas aeruginosa X528. The data set is classed as functional. The note with it: Pseudomonas aeruginosa; read-out: MIC.
Data set [11] concerns Pseudomonas aeruginosa. Put plainly: Antibacterial activity against Pseudomonas aeruginosa PS18. The following applies: Pseudomonas aeruginosa; read-out: MIC. Type of data set: functional.
Data set [12] relates to Staphylococcus aureus. Put plainly: Antibacterial activity against penicillin G resistance Staphylococcus aureus. The data set is classed as functional. The note with it: Staphylococcus aureus; read-out: MIC.
Data set [13] relates to Staphylococcus aureus. Put plainly: Antibacterial activity against penicillin G susceptible Staphylococcus aureus. The data set is classed as functional. The note with it: Staphylococcus aureus; read-out: MIC.
Data set [14] has as its system Streptococcus pneumoniae. Put plainly: Antibacterial activity against Streptococcus pneumoniae. Type of data set: functional. The following applies: Streptococcus pneumoniae; read-out: MIC.
In data set [15] the test system is Serratia marcescens. Briefly: Antibacterial activity against Serratia marcescens SE3. The data set is classed as functional. The following applies: Serratia marcescens; read-out: MIC.
Data set [16] has as its system Streptococcus pyogenes. Briefly: Antibacterial activity against Streptococcus pyogenes. Type of data set: functional. The following applies: Streptococcus pyogenes; read-out: MIC.
The test system of data set [17] is Enterococcus faecium. Briefly: Antibacterial activity against Enterococcus faecium. Type of data set: functional. The note with it: Enterococcus faecium; read-out: MIC.
A short description of data set [18]: In vitro dose required for anticholinergic activity in isolated guinea pig trachea. The data set is classed as functional.
Data set [19] relates to Bacteria. Described as §2.
The species named for data set [20] is Cavia porcellus. Put plainly: In vitro relative anticholinergic activity in isolated guinea pig trachea. Type of data set: functional. The following applies: read-out: pA2 (converted). An outline of the steps:
as §3

A short description of data set [21]: Terminal half life in dogs at the dose of 15 mg/kg. The data set is classed as ADME, organism-based, Canis lupus familiaris. Also on record: dose 15 mg/kg. The note with it: dog, in vivo. An outline of the steps: as §1
Data set [22] can be described thus: Terminal half life in dogs at the dose of 30 mg/kg. Type of data set: ADME, organism-based, Canis lupus familiaris. Also on record: dose 30 mg/kg. The note with it: dog, in vivo. An outline of the steps: as §1
For data set [23], the system named is Canis familiaris. Put plainly: Percent of dose in dogs urine at the dose of 15 mg/kg. The data set is classed as functional, Canis lupus familiaris. Summed up:
as §1

Data set [24] deals with Canis familiaris. Briefly: Percent of dose in dogs urine at the dose of 30 mg/kg. The data set is classed as functional, Canis lupus familiaris. Summed up: as §1
Data set [25] relates to Escherichia coli. Put plainly: In vitro relative hydrolysis rate against Escherichia coli IIIa. Type of data set: functional. Summed up: (§4)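 Spectrophotometric hydrolysis at 265 nm, substrate exposed to partially purified cell-free β-lactamase preparations; rate expressed as percentage of the cephaloridine rate.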
Data set [26] relates to Enterobacter cloacae. Put plainly: In vitro relative hydrolysis rate against Enterobacter Ia. The data set is classed as functional. Summed up: as §4
For data set [27], the system named is Klebsiella pneumoniae. Put plainly: In vitro relative hydrolysis rate against Klebsiella IV. The data set is classed as functional. An outline of the steps: as §4
The subject of data set [28] is Pseudomonas aeruginosa. Put plainly: In vivo efficacy against Pseudomonas aeruginosa infected mice treated at 1 hr and 5 hr post infection. The data set is classed as functional. The following applies: Pseudomonas aeruginosa; read-out: ED50.
In data set [29] the test system is Staphylococcus aureus. Put plainly: In vivo efficacy against Staphylococcus aureus infected mice treated at 1 hr and 5 hr post infection. The following applies: Staphylococcus aureus; read-out: ED50. Type of data set: functional.
Data set [30] concerns Escherichia coli. Put plainly: In vivo efficacy against Escherichia coli infected mice treated at 1 hr and 5 hr post infection. The note with it: Escherichia coli; read-out: ED50. The data set is classed as functional.
Data set [31] deals with Escherichia coli. Put plainly: In vivo efficacy against Escherichia coli infections in mice. The data set is classed as functional. The following applies: Escherichia coli; read-out: MIC.
For data set [32], the system named is Pseudomonas aeruginosa. Briefly: In vivo efficacy against Pseudomonas aeruginosa infections in mice. Type of data set: functional. The following applies: Pseudomonas aeruginosa; read-out: MIC.
Data set [33] has as its system Staphylococcus aureus. Briefly: In vivo efficacy against Staphylococcus aureus infections in mice. The note with it: Staphylococcus aureus; read-out: MIC. Type of data set: functional.
In data set [34] the test system is Pseudomonas aeruginosa. Briefly: In vitro relative hydrolysis rate against Pseudomonas Id. Type of data set: functional. Summed up: as §4
The test system of data set [35] is Staphylococcus aureus. Briefly: In vitro relative hydrolysis rate against Staphylococcus aureus. Type of data set: functional. An outline of the steps:
as §4

The nature of data set [36]: Terminal half life in Rhesus […] the dose of 30 mg/kg. Type of data set: ADME, organism-based, Macaca mulatta. More on the design: dose 30 mg/kg. The following applies: rhesus monkey. An outline of the steps: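 Male rhesus monkeys, 4 per compound, given a single intravenous dose of 30 mg/kg. […] Plasma and urine antibiotic levels measured by microbiological assay. Terminal half-life reported in min.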

For data set [37], the system named is Monkey. Briefly: Percent of dose in Rhesus monkeys urine at the dose of 30 mg/kg. The data set is classed as functional, Cercopithecidae. An outline of the steps:
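Male rhesus monkeys dosed intravenously at 30 mg/kg. Plasma sampled from 0.08–0.1 h up to 6–8 h; urine collected over 0–6/8 and 6/8–24 h. Samples measured by microbiological assay.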

Values after ≈ are worked out from the molar mass of the structure shown. Bounds are passed on as bounds.

In [1], `CO/N=C(\C(=O)N[C@@H]1C(=O)N2C(C(=O)[O-])=C(C[n+]3ccc4sc(C(=O)O)cc4c3)CS[C@H]12)c1csc(N)n1` registered a half-life of 1.5 h. The “Percent of dose recovered in urine” value in data set [2] is 98%. The MIC was 32 mg/L (≈ 55.7 µM) in [3]; below 0.008 mg/L in data set [4]; 0.06 mg/L (≈ 0.104 µM) in [5]; 0.03 mg/L (≈ 0.0522 µM) in data set [6]; 4 mg/L (≈ 6.96 µM) in data set [8]; below 0.008 mg/L in data set [9]. For the same molecule, the MIC was 2 mg/L (≈ 3.48 µM) in data set [10]; 8 mg/L (≈ 13.9 µM) in data set [11]; 16 mg/L (≈ 27.8 µM) in [12]; 2 mg/L (≈ 3.48 µM) in data set [13]; below 0.008 mg/L in data set [14]; 0.06 mg/L (≈ 0.104 µM) in data set [15]. For the same molecule, the MIC in data set [16] was below 0.008 mg/L; in [17] it was above 128 mg/L. The RAP in data set [7] is reported as 2. Moreover, the Dose ratio in data set [18] is given as 1.52.
As to `CO/N=C(\C(=O)N[C@@H]1C(=O)N2C(C(=O)[O-])=C(C[n+]3cccc(CC(=O)O)c3)CS[C@H]12)c1csc(N)n1` (stereo in doubt; 17), the MIC in data set [19] is 32 mg/L (≈ 60.1 µM).
With `CO/N=C(\C(=O)N[C@@H]1C(=O)N2C(C(=O)[O-])=C(C[n+]3ccc4sc(C)nc4c3)CS[C@H]12)c1csc(N)n1`, the MIC in [3] turned out to be 2 mg/L (≈ 3.67 µM); in [4], 0.015 mg/L (≈ 0.0275 µM); in data set [8] it was 2 mg/L (≈ 3.67 µM); in data set [10] it was 4 mg/L (≈ 7.33 µM); in [11], 8 mg/L (≈ 14.7 µM); in data set [12], 2 mg/L (≈ 3.67 µM). Besides, the MIC is 2 mg/L (≈ 3.67 µM) in data set [13]; 0.015 mg/L (≈ 0.0275 µM) in [14]; 0.125 mg/L (≈ 0.229 µM) in data set [15]; 0.008 mg/L (≈ 0.0147 µM) in data set [16]; 128 mg/L (≈ 235 µM) in [17]. This molecule also yielded an RAP in data set [7] of 7. In data set [20], the Kb is 603 µM.
Take `CO/N=C(\C(=O)N[C@@H]1C(=O)N2C(C(=O)[O-])=C(C[n+]3ccc4sccc4c3)CS[C@H]12)c1csc(N)n1`: the values for the half-life in data set [21] and in [22] were 1.75 h and 1.5 h, respectively. Besides, the results for the Dose in data set [23] and in data set [24] were 55% and 58%, respectively. For the same molecule, the Hydrolysis rate in [25] is 0.3; in data set [26], 0.6; in [27], 3.4; in data set [34] it was 0.3; in data set [35] it was 7.8. In addition, the MIC was 4 mg/L (≈ 7.54 µM) in [3]; 0.015 mg/L (≈ 0.0283 µM) in [4]; 0.06 mg/L (≈ 0.113 µM) in [5]; 0.03 mg/L (≈ 0.0565 µM) in data set [6]; 2 mg/L (≈ 3.77 µM) in [8]; 0.015 mg/L (≈ 0.0283 µM) in data set [9]. Moreover, the MIC in data set [31] was below 0.008 mg/L; in data set [32], 2 mg/L (≈ 3.77 µM); in data set [33], 1 mg/L (≈ 1.88 µM); in [10], 2 mg/L (≈ 3.77 µM); in data set [11], 4 mg/L (≈ 7.54 µM); in [12], 2 mg/L (≈ 3.77 µM). For the same molecule, the MIC in data set [13] was 1 mg/L (≈ 1.88 µM); in data set [14], 0.015 mg/L (≈ 0.0283 µM); in [15], 0.125 mg/L (≈ 0.236 µM); in [16] it was below 0.008 mg/L; in data set [17], above 128 mg/L. The molecule also had an RAP in data set [7] of 100. Besides, in [20], the Kb is 43.7 µM. The ED50 came to 6.3 mg/kg in data set [28], 0.4 mg/kg in data set [29] and 0.02 mg/kg in data set [30]. In data set [18], the Dose ratio is 23.67.
`CC(C)(O/N=C(\C(=O)N[C@@H]1C(=O)N2C(C(=O)[O-])=C(C[n+]3ccccc3)CS[C@H]12)c1csc(N)n1)C(=O)O` [CEFTAZIDIME] yielded a half-life in data set [36] of 0.933 h. Also, the MIC in data set [3] was 64 mg/L (≈ 117 µM); in [8], 1 mg/L (≈ 1.83 µM); in data set [10] it was 2 mg/L (≈ 3.66 µM); in [11], 4 mg/L (≈ 7.32 µM); in data set [15], 0.5 mg/L (≈ 0.915 µM); in data set [17], above 128 mg/L. Moreover, in data set [7], the RAP is 1. In data set [37], this molecule displayed a Dose of 64%.
